Experimental data from ChEMBL document CHEMBL2163218, “Design, synthesis, and biological and structural evaluations of novel HIV-1 protease inhibitors to combat drug resistance” (J Med Chem, 2012).

How the values were obtained:
[1] = test system: Human immunodeficiency virus 1; experiment: Antiviral activity against wild type HIV1 clade A isolated form HIV1 patient infected in HEK293 cells assessed as reduction in viral replication incubated for 48 hrs by luciferase reporter based assay; format: functional, organism-based; conditions: Human immunodeficiency virus 1, clade A, HEK293, 48 h
[2] = test system: Human immunodeficiency virus 1; experiment: Antiviral activity against multidrug resistant HIV1 MDRC4 infected in HEK293 cells assessed as reduction in viral replication incubated for 48 hrs by luciferase reporter based assay; format: functional, organism-based; conditions: Human immunodeficiency virus 1, MDRC4, HEK293, 48 h
[3] = test system: Human immunodeficiency virus 1; experiment: Antiviral activity against wild type HIV1 infected in HEK293 cells assessed as reduction in viral replication incubated for 48 hrs by luciferase reporter based assay; format: functional, organism-based; conditions: Human immunodeficiency virus 1, HEK293, 48 h
[4] = test system: Human immunodeficiency virus 1; experiment: Antiviral activity against wild type HIV1 clade C isolated form HIV1 patient infected in HEK293 cells assessed as reduction in viral replication incubated for 48 hrs by luciferase reporter based assay; format: functional, organism-based; conditions: Human immunodeficiency virus 1, clade C, HEK293, 48 h
[5] = test system: Human immunodeficiency virus 1; experiment: Antiviral activity against multidrug resistant HIV1 MDR1 containing protease M46I, I54V, V82A and L90M mutant infected in HEK293 cells assessed as reduction in viral replication incubated for 48 hrs by luciferase reporter based assay; format: functional, organism-based; conditions: Human immunodeficiency virus 1, MDR1, HEK293, 48 h
[6] = test system: Human immunodeficiency virus 1; experiment: Antiviral activity against wild type HIV1 clade B isolated form HIV1 patient infected in HEK293 cells assessed as reduction in viral replication incubated for 48 hrs by luciferase reporter based assay; format: functional, organism-based; conditions: Human immunodeficiency virus 1, clade B, HEK293, 48 h
[7] = target: Protease (Human immunodeficiency virus 1, UniProt Q9YQ12); experiment: Inhibition of wild type HIV1 protease by FRET assay
In short: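 Recombinant HIV-1 protease Q7K, desalted into 20 mM sodium acetate pH 5, apparent concentration ~50 nM (UV 280 nm). Inhibitors in DMSO, 12 concentrations, added with protease to buffer pH 4.7 (0.1 M NaOAc, 1 M NaCl, 1 mM EDTA, 1 mM DTT, 2% DMSO, 1 mg/mL BSA). Cleavage started by injecting EDANS/DABCYL peptide substrate. Ki from initial velocities fitted to the Morrison equation.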

[8] = target: Human immunodeficiency virus type 1 protease (Human immunodeficiency virus 1, UniProt Q72874, G48V/I54V/L10I/L63P/V82A); experiment: Inhibition of HIV1 protease L10I, G48V, I54V, L63P and V82A mutant by FRET assay
[9] = target: Human immunodeficiency virus type 1 protease (Human immunodeficiency virus 1, UniProt Q72874, A71V/G73S/I84V/L10I/L63P/L90M); experiment: Inhibition of HIV1 protease L10I, L63P, A71V, G73S, I84V, L90M mutant by FRET assay
[10] = target: Human immunodeficiency virus type 1 protease (Human immunodeficiency virus 1, UniProt Q72874, A71V/I50V); experiment: Inhibition of HIV1 protease I50V, A71V mutant by FRET assay

Protease, sequence (Q9YQ12 whole entry): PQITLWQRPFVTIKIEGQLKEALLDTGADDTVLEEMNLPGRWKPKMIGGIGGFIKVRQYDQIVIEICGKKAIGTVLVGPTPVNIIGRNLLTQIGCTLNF

SMILES	EC50 [1] [nM]	EC50 [2] [nM]	EC50 [3] [nM]	EC50 [4] [nM]	EC50 [5] [nM]	EC50 [6] [nM]	Ki [7] [nM]	also measured
CC(C)CN(C[C@@H](O)[C@H](Cc1ccccc1)NC(=O)O[C@H]1CCOC1)S(=O)(=O)c1ccc(N)cc1	2.6	17.5	3	3.7	15.6	1.8	–	–
CC(C)CN(C[C@@H](O)[C@H](Cc1ccccc1)NC(=O)O[C@H]1CO[C@H]2OCC[C@H]21)S(=O)(=O)c1ccc(N)cc1	0.3	–	0.25	0.18	0.23	0.15	–	–
CCCCCN(C[C@@H](O)[C@H](Cc1ccccc1)NC(=O)OCCN1CCNC1=O)S(=O)(=O)c1ccc(OC)cc1	–	–	–	–	–	–	0.398	–
CCCCCN(C[C@@H](O)[C@H](Cc1ccccc1)NC(=O)OCCN1CCOC1=O)S(=O)(=O)c1ccc(OC)cc1	126	265	77.1	158	300	52.4	0.008	–
CCCCCN(C[C@@H](O)[C@H](Cc1ccccc1)NC(=O)O[C@@H]1CCOC1=O)S(=O)(=O)c1ccc(OC)cc1	–	–	–	–	–	–	65.9	–
CCCCCN(C[C@@H](O)[C@H](Cc1ccccc1)NC(=O)OC[C@@H]1CCC(=O)N1)S(=O)(=O)c1ccc(OC)cc1	–	–	–	–	–	–	0.624	–
CCCCCN(C[C@@H](O)[C@H](Cc1ccccc1)NC(=O)O[C@H](C)CC(=O)OC)S(=O)(=O)c1ccc2ncsc2c1	–	–	–	–	–	–	11.4	Ki [8]: 180 nM; Ki [9]: 45.9 nM; Ki [10]: 120 nM
CCCCCN(C[C@@H](O)[C@H](Cc1ccccc1)NC(=O)OCCNC(=O)C(F)(F)F)S(=O)(=O)c1ccc2ncsc2c1	–	–	–	–	–	–	19.7	–
CCCCCN(C[C@@H](O)[C@H](Cc1ccccc1)NC(=O)OCCNC(=O)C(Cl)Cl)S(=O)(=O)c1ccc2ncsc2c1	79.2	285	38.3	67	254	30.3	–	–
CCCCCN(C[C@@H](O)[C@H](Cc1ccccc1)NC(=O)O[C@H](C)CCC(C)=O)S(=O)(=O)c1ccc2ncsc2c1	–	–	–	–	–	–	3.38	–
CCCCCN(C[C@@H](O)[C@H](Cc1ccccc1)NC(=O)OCCNC(=O)OC(C)(C)C)S(=O)(=O)c1ccc2ncsc2c1	–	–	–	–	–	–	1.29	–
CCCCCN(C[C@@H](O)[C@H](Cc1ccccc1)NC(=O)OC[C@@H](C)C(=O)OC)S(=O)(=O)c1ccc2ncsc2c1	–	–	–	–	–	–	3.34	–
CCCCCN(C[C@@H](O)[C@H](Cc1ccccc1)NC(=O)OCCN1CCNC1=O)S(=O)(=O)c1ccc2ncsc2c1	99.7	274	83.8	130	237	53.9	0.217	–
CCCCCN(C[C@@H](O)[C@H](Cc1ccccc1)NC(=O)OCCN1CCOC1=O)S(=O)(=O)c1ccc2ncsc2c1	96.3	420	73	120	259	41.1	0.017	–
CCCCCN(C[C@@H](O)[C@H](Cc1ccccc1)NC(=O)O[C@@H]1CCOC1=O)S(=O)(=O)c1ccc2ncsc2c1	–	–	–	–	–	–	42.1	–
CCCCCN(C[C@@H](O)[C@H](Cc1ccccc1)NC(=O)OC[C@@H]1CCC(=O)N1)S(=O)(=O)c1ccc2ncsc2c1	82.7	174	58.9	96.5	130	44.8	–	–
CC[C@H](C)CN(C[C@@H](O)[C@H](Cc1ccccc1)NC(=O)OCCNC(=O)C(F)(F)F)S(=O)(=O)c1ccc2ncsc2c1	–	–	–	–	–	–	9.13	–
CC[C@H](C)CN(C[C@@H](O)[C@H](Cc1ccccc1)NC(=O)OCCNC(=O)C(Cl)Cl)S(=O)(=O)c1ccc2ncsc2c1	64.1	189	43	88	144	28.6	–	–
CC[C@H](C)CN(C[C@@H](O)[C@H](Cc1ccccc1)NC(=O)OCCNC(=O)OC(C)(C)C)S(=O)(=O)c1ccc2ncsc2c1	231	918	198	331	756	183	–	–

SMILES	EC50 [1] [nM]	EC50 [2] [nM]	EC50 [3] [nM]	EC50 [4] [nM]	EC50 [5] [nM]	EC50 [6] [nM]	Ki [7] [nM]	also measured
CC[C@H](C)CN(C[C@@H](O)[C@H](Cc1ccccc1)NC(=O)OC[C@@H](C)C(=O)OC)S(=O)(=O)c1ccc2ncsc2c1	–	–	–	–	–	–	1.39	–
CC[C@H](C)CN(C[C@@H](O)[C@H](Cc1ccccc1)NC(=O)OCCN1CCNC1=O)S(=O)(=O)c1ccc2ncsc2c1	31.4	88.1	34.8	49.3	50.4	21.6	–	–
CC[C@H](C)CN(C[C@@H](O)[C@H](Cc1ccccc1)NC(=O)OCCN1CCOC1=O)S(=O)(=O)c1ccc2ncsc2c1	21.2	73.6	33.3	36.2	32.2	12	0.005	–
CC[C@H](C)CN(C[C@@H](O)[C@H](Cc1ccccc1)NC(=O)OC[C@@H]1CCC(=O)N1)S(=O)(=O)c1ccc2ncsc2c1	25.1	35.6	15.5	13.2	21.1	16.4	–	–
CCCCCN(C[C@@H](O)[C@H](Cc1ccccc1)NC(=O)O[C@H](C)CC(=O)OC)S(=O)(=O)c1ccc(OC)cc1	–	–	–	–	–	–	17.2	–
CCCCCN(C[C@@H](O)[C@H](Cc1ccccc1)NC(=O)OCCNC(=O)C(F)(F)F)S(=O)(=O)c1ccc(OC)cc1	–	–	–	–	–	–	31.4	–
CCCCCN(C[C@@H](O)[C@H](Cc1ccccc1)NC(=O)O[C@H](C)CCC(C)=O)S(=O)(=O)c1ccc(OC)cc1	–	–	–	–	–	–	6.98	–
CCCCCN(C[C@@H](O)[C@H](Cc1ccccc1)NC(=O)OCCNC(=O)OC(C)(C)C)S(=O)(=O)c1ccc(OC)cc1	–	–	–	–	–	–	2.95	–
CC[C@H](C)CN(C[C@@H](O)[C@H](Cc1ccccc1)NC(=O)OC(C)(C)C)S(=O)(=O)c1ccc2ncsc2c1	–	–	–	–	–	–	0.243	–
CC[C@H](C)CN(C[C@@H](O)[C@H](Cc1ccccc1)NC(=O)OCCNC(=O)C(F)(F)F)S(=O)(=O)c1ccc(OC)cc1	–	–	–	–	–	–	11.9	–
CC[C@H](C)CN(C[C@@H](O)[C@H](Cc1ccccc1)NC(=O)OCCNC(=O)C(Cl)Cl)S(=O)(=O)c1ccc(OC)cc1	51.3	159	39.1	84.6	123	30.7	–	–
CC[C@H](C)CN(C[C@@H](O)[C@H](Cc1ccccc1)NC(=O)O[C@H](C)CCC(C)=O)S(=O)(=O)c1ccc(OC)cc1	–	–	–	–	–	–	0.426	–
CC[C@H](C)CN(C[C@@H](O)[C@H](Cc1ccccc1)NC(=O)OCCNC(=O)OC(C)(C)C)S(=O)(=O)c1ccc(OC)cc1	–	–	–	–	–	–	2.01	–
CC[C@H](C)CN(C[C@@H](O)[C@H](Cc1ccccc1)NC(=O)OC[C@@H](C)C(=O)OC)S(=O)(=O)c1ccc(OC)cc1	24.9	56	30.9	36.3	41.8	20.6	–	–
CC[C@H](C)CN(C[C@@H](O)[C@H](Cc1ccccc1)NC(=O)OCCN1CCNC1=O)S(=O)(=O)c1ccc(OC)cc1	95.4	132	84.4	135	113	57.3	–	–
CC[C@H](C)CN(C[C@@H](O)[C@H](Cc1ccccc1)NC(=O)OCCN1CCOC1=O)S(=O)(=O)c1ccc(OC)cc1	43.3	74.4	40.5	57.3	56.1	27.8	–	–
CC[C@H](C)CN(C[C@@H](O)[C@H](Cc1ccccc1)NC(=O)O[C@@H]1CCOC1=O)S(=O)(=O)c1ccc(OC)cc1	–	–	–	–	–	–	35.1	–
CC[C@H](C)CN(C[C@@H](O)[C@H](Cc1ccccc1)NC(=O)OC[C@@H]1CCC(=O)N1)S(=O)(=O)c1ccc(OC)cc1	64.5	72.2	43.9	44.1	37.1	38.5	–	–
